Format in all cases: cell-based
Assay [1] has as its target Exportin-1 (Homo sapiens) (UniProt O14980). As to the kind of experiment: Inhibition of CRM1-mediated nucleocytoplasmic transport of RevM5 mutant in HEK293 cells assessed as RevM5-GFP nuclear localization at 0.4 ug/ml after 2 hrs by fluorescence microscopy. A digest of the protocol: (§1)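 HEK 293T cells in 96-well trays were transfected with pRevM5-GFP by calcium phosphate, and compound was added one day later. RevM5-GFP distribution was scored by fluorescence microscopy 2 h after addition. Mainly nuclear localization was scored positive; cytoplasmic localization was scored negative.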

For assay [2] the target is unchanged. Briefly: Inhibition of CRM1-mediated nucleocytoplasmic transport of RevM5 mutant in HEK293 cells assessed as RevM5-GFP nuclear localization at 0.08 ug/ml after 2 hrs by fluorescence microscopy. A digest of the protocol: as §1
Assay [3] shares this target. Briefly: Inhibition of CRM1-mediated nucleocytoplasmic transport of RevM5 mutant in HEK293 cells assessed as RevM5-GFP nuclear localization at 2 ug/ml after 2 hrs by fluorescence microscopy. A digest of the protocol: as §1
The target is the same in assay [4]. Briefly: Inhibition of CRM1-mediated nucleocytoplasmic transport of RevM5 mutant in HEK293 cells assessed as RevM5-GFP nuclear localization at 10 ug/ml after 2 hrs by fluorescence microscopy. A digest of the protocol:
as §1

Active and inactive are the calls of the source. No cut-off for these calls is given here.

Chain of Exportin-1 (Homo sapiens) (O14980 whole entry): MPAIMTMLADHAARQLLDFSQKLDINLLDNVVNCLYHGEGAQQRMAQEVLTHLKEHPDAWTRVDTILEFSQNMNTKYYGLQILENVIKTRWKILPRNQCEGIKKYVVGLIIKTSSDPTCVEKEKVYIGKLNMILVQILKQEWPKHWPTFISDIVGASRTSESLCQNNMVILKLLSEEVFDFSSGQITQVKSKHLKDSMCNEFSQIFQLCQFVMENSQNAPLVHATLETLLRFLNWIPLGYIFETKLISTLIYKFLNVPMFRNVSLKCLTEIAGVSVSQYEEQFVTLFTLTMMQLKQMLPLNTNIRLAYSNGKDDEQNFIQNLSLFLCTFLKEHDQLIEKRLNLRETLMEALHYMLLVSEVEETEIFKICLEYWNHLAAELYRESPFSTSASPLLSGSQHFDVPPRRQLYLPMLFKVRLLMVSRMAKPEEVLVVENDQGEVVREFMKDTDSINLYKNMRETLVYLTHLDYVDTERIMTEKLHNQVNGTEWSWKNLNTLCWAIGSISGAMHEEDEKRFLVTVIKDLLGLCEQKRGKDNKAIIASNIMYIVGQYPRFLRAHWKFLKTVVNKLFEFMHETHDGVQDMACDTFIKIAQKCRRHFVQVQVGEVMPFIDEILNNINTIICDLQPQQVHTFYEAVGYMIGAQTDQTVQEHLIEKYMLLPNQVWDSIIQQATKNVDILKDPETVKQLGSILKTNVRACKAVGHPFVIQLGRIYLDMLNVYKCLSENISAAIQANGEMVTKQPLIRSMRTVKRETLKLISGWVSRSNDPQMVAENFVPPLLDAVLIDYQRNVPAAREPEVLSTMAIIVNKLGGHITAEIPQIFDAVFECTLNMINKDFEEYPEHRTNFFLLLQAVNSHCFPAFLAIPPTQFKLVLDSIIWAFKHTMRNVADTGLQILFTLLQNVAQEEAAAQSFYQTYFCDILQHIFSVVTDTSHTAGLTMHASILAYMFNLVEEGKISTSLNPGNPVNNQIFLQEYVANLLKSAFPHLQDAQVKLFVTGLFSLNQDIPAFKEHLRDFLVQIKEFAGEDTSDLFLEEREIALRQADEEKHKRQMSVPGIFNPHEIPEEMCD

As to `CCOC(=O)/C=C/n1cnc(-c2ccccc2)c1`, the result in assay [1], in assay [2] and in assay [3] was inactive.

As for `CCOC(=O)/C=C\n1nnnc1-c1ccccc1Cl`, the outcome in assay [1], in assay [2] and in assay [3] was inactive.

For `CCOC(=O)/C=C\n1nnc(-c2cccc(Br)c2)n1`, the outcome in assay [4] and in assay [3] was Active. Further, in assay [2], the outcome was inactive.

In the case of `CCOC(=O)/C=C\n1nnnc1-c1cccc(I)c1`, the result in assay [1], in assay [4], in assay [2] and in assay [3] was inactive.

With `Clc1ccc(-c2nnn[nH]2)cc1`, the outcome in assay [1], in assay [4], in assay [2] and in assay [3] was inactive.

Take `CCOC(=O)/C=C/n1nnc(-c2ccccc2Cl)n1`: the result in assay [1], in assay [2] and in assay [3] was inactive. The result in assay [4] was Active.

Consider `CCOC(=O)/C=C/n1nnc(-c2ccccc2)n1`, for which the result in assay [1] and in assay [2] was inactive.

As for `CCOC(=O)/C=C\n1ncnn1`, the result in assay [1], in assay [4], in assay [2] and in assay [3] was inactive.

As to `CCOC(=O)/C=C/n1nnc(-c2ccc(Cl)cc2)n1`, the result in assay [1], in assay [2] and in assay [3] was inactive. For the same compound, the outcome in assay [4] was Active.

For the compound `CCOC(=O)/C=C/n1nnc(-c2cc(Cl)ccc2N)n1`, the result in assay [1] and in assay [2] was inactive. Besides, the outcome in assay [4] and in assay [3] was Active.

Consider `CCOC(=O)/C=C\n1nnc(-c2cccc(F)c2)n1`, for which the outcome in assay [4] and in assay [3] was Active. The result in assay [2] was inactive.

For `CCOC(=O)/C=C/n1nnc(-c2cccc(I)c2)n1`, the outcome in assay [1] and in assay [2] was inactive. In addition, the outcome in assay [4] was Active.

For `CCOC(=O)/C=C\n1ccc(-c2ccccc2)n1`, the outcome in assay [1], in assay [4], in assay [2] and in assay [3] was inactive.

`CCOC(=O)/C=C/n1nnnc1-c1cccc(Br)c1`: the result in assay [1], in assay [2] and in assay [3] was inactive.

`CCOC(=O)/C=C/n1cnc(-c2ccccc2N)n1`: the result in assay [1], in assay [4], in assay [2] and in assay [3] was inactive.

On to `Ic1cccc(-c2nnn[nH]2)c1`, for which the result in assay [1], in assay [4], in assay [2] and in assay [3] was inactive.

With `CCOC(=O)/C=C/n1ccc(-c2ccccc2)n1`, the result in assay [1], in assay [4], in assay [2] and in assay [3] was inactive.

Consider `CCOC(=O)/C=C\n1nnnc1-c1cccc(F)c1`, for which the result in assay [1], in assay [4], in assay [2] and in assay [3] was inactive.

On to `CCOC(=O)/C=C/n1nnnc1-c1ccccc1`, for which the outcome in assay [1], in assay [4], in assay [2] and in assay [3] was inactive.

Take `CCOC(=O)/C=C/n1nnnc1-c1ccc(Cl)cc1`: the outcome in assay [1], in assay [4], in assay [2] and in assay [3] was inactive.

On to `CCOC(=O)/C=C/n1ccnc1-c1ccccc1`, for which the outcome in assay [1], in assay [4], in assay [2] and in assay [3] was inactive.

As to `CCOC(=O)/C=C/n1ncnn1`, the result in assay [1], in assay [4], in assay [2] and in assay [3] was inactive.

On to `CCOC(=O)/C=C/n1nnc(-c2cccc(F)c2)n1`, for which the result in assay [1], in assay [2] and in assay [3] was inactive. The result in assay [4] was Active.

Turning to `CCOC(=O)/C=C\n1cnc(-c2ccccc2N)n1`, the result in assay [1] and in assay [2] was inactive. In addition, the result in assay [4] was Active.

For the compound `CCOC(=O)/C=C/n1nnnc1-c1cccc(F)c1`, the result in assay [1], in assay [2] and in assay [3] was inactive.

Regarding `CCOC(=O)/C=C\n1nnnc1-c1cccc(Cl)c1`, the outcome in assay [1], in assay [2] and in assay [3] was inactive. Besides, the outcome in assay [4] was Active.

Take `Brc1cccc(-c2nnn[nH]2)c1`: the outcome in assay [1], in assay [4], in assay [2] and in assay [3] was inactive.

For `CCOC(=O)/C=C/n1nnnc1-c1cccc(I)c1`, the outcome in assay [1], in assay [2] and in assay [3] was inactive.

Turning to `CCOC(=O)/C=C\n1nnc(-c2cccc(I)c2)n1`, the result in assay [4] and in assay [3] was Active. In addition, the result in assay [2] was inactive.

Consider `CCOC(=O)/C=C\n1cnc(-c2ccccc2)c1`, for which the result in assay [1] and in assay [2] was inactive. Also, the outcome in assay [4] was Active.

`CCOC(=O)/C=C\n1nnc(-c2ccccc2)n1`: the outcome in assay [1], in assay [2] and in assay [3] was inactive. Moreover, the outcome in assay [4] was Active.

For the compound `CCOC(=O)/C=C\n1nnc(-c2ccccc2Cl)n1`, the outcome in assay [4] and in assay [3] was Active. In assay [2], the outcome was inactive.

Consider `CCOC(=O)/C=C/n1nnnc1-c1cccc(Cl)c1`, for which the outcome in assay [1], in assay [2] and in assay [3] was inactive.

For the compound `CCOC(=O)/C=C/n1nnc(-c2cccc(Br)c2)n1`, the result in assay [1] and in assay [2] was inactive. Besides, in assay [4], the outcome was Active.

Consider `CCOC(=O)/C=C\n1nnc(-c2ccc(Cl)cc2)n1`, for which the outcome in assay [1] and in assay [2] was inactive. Further, the result in assay [4] was Active.

Values taken from ChEMBL document CHEMBL1152253, “Inhibition of the CRM1-mediated nucleocytoplasmic transport by N-azolylacrylates: structure-activity relationship and mechanism of action” (Bioorg Med Chem, 2008).
